Reference: ChEMBL document CHEMBL1159376, “Potential cancer chemopreventive constituents of the seeds of Dipteryx odorata (tonka bean)” (J Nat Prod, 2003)

Key:
[1] = Inhibition of 7,12-dimethylbenz[a]anthracene-induced […] lesions in mouse mammary organ culture model at 10 ug/ml; format: functional; conditions: Mammary gland
In short: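 Mouse mammary glands in organ culture with 7,12-dimethylbenz[a]anthracene-induced preneoplastic lesions. Samples were tested at 10 µg/mL, with sulforaphane at 1 µg/mL as positive control. The read-out was percent inhibition of lesion formation.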

[2] = Growth inhibition of mouse Hepa-1c1c7 cells; format: functional, cell-based
[3] = Chemoprevention index, ratio of IC50 for mouse Hepa-1c1c7 cells to drug level required to double quinone reductase activity in mouse Hepa-1c1c7 cells; format: functional
tissue or blood = conditions: Mus musculus, Mammary gland, read-out: INH

COc1cc(/C=C2\Oc3cc(O)ccc3C2=O)ccc1O
inhibition at 10 µg/mL [1]: 48.2%
IC50 [2]: 34.6 µM
Ratio [3]: 5.4

COc1cc(C2Oc3c(OC)cc(/C=C/C=O)cc3C2CO)ccc1O (racemic)
IC50 [2]: 48.5 µM
Ratio [3]: 3.2

O=C(/C=C/c1ccc(O)cc1)c1ccc(O)cc1O [ISOLIQUIRITIGENIN]
inhibition at 10 µg/mL [1]: 76%
IC50 [2]: 27.3 µM
Ratio [3]: 7.2

C[S+]([O-])CCCCN=C=S (centres undefined) [SULFORAPHANE]
IC50 [2]: 27.3 µM
inhibition at 1 µg/mL (tissue or blood): 83.7%
Ratio [3]: 7.2

O=C1/C(=C/c2ccc(O)c(O)c2)Oc2cc(O)ccc21 [SULFURETIN]
inhibition at 10 µg/mL [1]: 58.5%
IC50 [2]: 78.5 µM
Ratio [3]: 3.8
